Experimental data published in ChEMBL document CHEMBL4270523, “A comparative study of non-native N-acyl l-homoserine lactone analogs in two Pseudomonas aeruginosa quorum sensing receptors that share a common native ligand yet inversely regulate virulence” (Bioorg Med Chem, 2018).

Columns and labels:
[1] = target: T1, Transcriptional activator protein LasR (Pseudomonas aeruginosa (strain ATCC 15692 / PAO1 / 1C / PRS 101 / LMG12228)) (UniProt P25084); assay: Agonist activity at Pseudomonas aeruginosa LasR expressed in Escherichia coli JLD271 harboring LasR expression plasmid pJN105L and lasI-lacZ transcriptional fusion reporter pSC11-L measured after 35 mins by Miller-type beta-galactosidase reporter gene assay relative to OdDHL
T1 sequence (whole entry): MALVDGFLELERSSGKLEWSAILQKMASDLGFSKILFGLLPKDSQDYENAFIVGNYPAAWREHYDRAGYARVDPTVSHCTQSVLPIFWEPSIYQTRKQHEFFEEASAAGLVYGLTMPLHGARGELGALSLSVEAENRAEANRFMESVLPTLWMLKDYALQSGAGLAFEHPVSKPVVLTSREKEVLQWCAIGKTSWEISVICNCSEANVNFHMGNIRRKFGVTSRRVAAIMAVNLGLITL
Outline: (§1)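 E. coli JLD271 (ΔsdiA) reporter cells grown in LB at 37 °C. Miller-type β-galactosidase assay with CPRG or ONPG substrate; growth read as OD600. Compounds tested from 1 pM to 100 μM. Activity is expressed relative to 100 μM OdDHL. EC50 taken from dose–response curves. Run in triplicate, n ≥ 3 trials; 95% CIs from SEM. Maximum activation has error ±10%.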

PhzR [2] = target: T2, PhzR (Pseudomonas aeruginosa, UniProt Q9RMS5); assay: (§2) Agonist activity at Pseudomonas aeruginosa QscR expressed in Escherichia coli JLD271 harboring QscR expression plasmid pJN105Q and pPA1897-lacZ transcriptional fusion reporter pSC11-Q measured after 35 mins by Miller-type beta-galactosidase reporter gene assay
T2 sequence (Q9RMS5 whole entry): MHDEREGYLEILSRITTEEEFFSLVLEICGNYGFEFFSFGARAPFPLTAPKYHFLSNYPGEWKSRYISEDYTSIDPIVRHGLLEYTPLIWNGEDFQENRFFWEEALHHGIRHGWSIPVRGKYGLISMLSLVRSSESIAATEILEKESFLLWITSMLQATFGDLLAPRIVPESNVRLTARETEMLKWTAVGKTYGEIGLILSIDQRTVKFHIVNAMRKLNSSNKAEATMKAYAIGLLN
Outline: as §1, with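 “curves.” for “curves. Run in triplicate, n ≥ 3 trials; 95% CIs from SEM.”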

[3] = target: T3, PhzR (Pseudomonas aeruginosa) (UniProt Q9RMS5); assay: Agonist activity at Pseudomonas aeruginosa QscR expressed in Escherichia coli JLD271 harboring QscR expression plasmid pJN105Q and pPA1897-lacZ transcriptional fusion reporter pSC11-Q measured after 35 mins by Miller-type beta-galactosidase reporter gene assay relative to OdDHL; outline: as §1
T3 sequence (whole entry): T2 sequence (Q9RMS5 whole entry)

[4] = target: T4, Transcriptional activator protein LasR (Pseudomonas aeruginosa (strain ATCC 15692 / PAO1 / 1C / PRS 101 / LMG12228), UniProt P25084); assay: (§3) Agonist activity at Pseudomonas aeruginosa LasR expressed in Escherichia coli JLD271 harboring LasR expression plasmid pJN105L and lasI-lacZ transcriptional fusion reporter pSC11-L measured after 35 mins by Miller-type beta-galactosidase reporter gene assay
T4 sequence (P25084 whole entry): T1 sequence (whole entry)
Outline: as §1, with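 “curves.” for “curves. Run in triplicate, n ≥ 3 trials; 95% CIs from SEM.”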

[5] = target: T4, Transcriptional activator protein LasR; assay: as §3, with “Antagonist” for “Agonist”, “assessed as inhibition of OdDHL-induced receptor activation” for “measured”, “4 hrs” for “35 mins”
[6] = target: T1, Transcriptional activator protein LasR (Pseudomonas aeruginosa (strain ATCC 15692 / PAO1 / 1C / PRS 101 / LMG12228)); assay: as above; conditions: concentration not given here
[7] = target: T3, PhzR (Pseudomonas aeruginosa); assay: as §2, with “Antagonist” for “Agonist”, “using ONPG as substrate assessed as inhibition of OdDHL-induced receptor activation” for “measured”, “4 hrs” for “35 mins”; conditions: concentration not given here
PhzR [8] = target: T2, PhzR; assay: as above

CCCCCCCCCC(=O)CC(=O)N[C@H]1CCCC1=O
Activity [1]: 110%
EC50 (PhzR [2]): 834 nM
Activity [3]: 77%
EC50 [4]: 14.9 nM

CCCCCCCCCC(=O)CC(=O)O[C@H]1CCOC1=O
Activity [1]: 27%
IC50 [5]: > 250000 nM
inhibition [6]: 53%
Activity [3]: 37%
inhibition [7]: 23%
IC50 (PhzR [8]): > 250000 nM

CCCCCCCCCC(=O)CC(=O)NC1CCCC1
Activity [1]: 88%
EC50 (PhzR [2]): 359 nM
Activity [3]: 100%
EC50 [4]: 162 nM

CCCCCCCCCC(=O)CC(=O)N[C@H]1CCSC1=O
Activity [1]: 100%
EC50 (PhzR [2]): 80.5 nM
Activity [3]: 110%
EC50 [4]: 1.53 nM

CCCCCCCCCC(=O)CC(=O)N[C@H]1CCNC1=O
Activity [1]: 110%
EC50 (PhzR [2]): 3320 nM
Activity [3]: 56%
EC50 [4]: 29.7 nM

CCCCCCCCCC(=O)CC(=O)N[C@@H]1CCOC1=O
Activity [1]: 99%
Activity [3]: 110%

CCCCCCCCCC(=O)CC(=O)N[C@H]1CCOC1
Activity [1]: 81%
EC50 (PhzR [2]): 815 nM
Activity [3]: 74%
EC50 [4]: 906 nM

CCCCCCCCCC(=O)CC(=O)N[C@H]1CCO[C@@H]1O
Activity [1]: 96%
EC50 (PhzR [2]): 3460 nM
Activity [3]: 110%
EC50 [4]: 1880 nM

CCCCCCCCCC(=O)CC(=O)NCC1CCCO1 (stereo not given)
Activity [1]: 96%
Activity [3]: 3.2%
EC50 [4]: 256 nM
inhibition [7]: 59%
IC50 (PhzR [8]): > 250000 nM

CCCCCCCCCCCS(=O)(=O)N[C@H]1CCOC1=O
Activity [1]: 6.4%
EC50 (PhzR [2]): 1590 nM
Activity [3]: 72%
